Experimental data collected from several papers.
Each line is one published result; the experiments were not run side by side.
Target: MAP/microtubule affinity-regulating kinase 3 (MARK3, Homo sapiens, UniProt P27448)

C[C@@H]1CCN(c2nccc(-c3cnn4ncccc34)n2)C1  remaining binding (binding; 1 µM): 100%
COc1cnc(Nc2cccc(S(N)(=O)=O)c2)nc1N1CCN(c2ccccc2)CC1  remaining binding (binding, competition with immobilised ligand; 1 µM): 100%
C[C@@H]1CN(c2cc(-c3nn(C)c4ccc(OC5(C)CC5)cc34)ncn2)C[C@H](C)O1  remaining binding (cell-free assay, competition with immobilised ligand; 1 µM): 100%
C[C@@H](c1ccc(-n2cnc3c(N)ncnc32)cc1)N1CCc2nn(C)c(Cc3ccccc3)c2C1=O  remaining binding (binding, competition with immobilised ligand; 0.1 µM): 93%
O=C(Nc1c[nH]nc1C(=O)NC1CCNCC1)c1cc(F)cc(F)c1  remaining binding (binding, competition with immobilised ligand; 1 µM): 100%
CN(C)C(=O)Cn1cc(-c2nc([C@@](C)(c3ccc(-c4cnc(N)nc4)cc3)C3CC3)no2)cn1  remaining binding (cell-free assay, competition with immobilised ligand; 1 µM): 99%
Nc1ncc2c(n1)-c1c([nH]c3ccc(C#CC4CC4)cc13)CCCC2  remaining binding (binding, competition with immobilised ligand; 1 µM): 97%
N#Cc1ccccc1CSc1nnc2c(n1)[nH]c1ccccc12  remaining binding (binding, competition with immobilised ligand; 10 µM): 93%
O=C(c1ccc(Nc2nccc(-c3cc4ccccc4s3)n2)cc1)N1CCC(N2CCCC2)CC1  remaining binding (binding, competition with immobilised ligand; 1 µM): 100%
CCc1ccccc1C(=O)Nc1n[nH]c2c(C)c(F)c(C3C(C#N)=C(C)N(C)C(C)=C3C#N)cc12  remaining binding (cell-free assay, competition with immobilised ligand; 1 µM): 30%
COc1cnc(Nc2cccc(S(N)(=O)=O)c2)nc1N1CCN(c2ccccc2)C(=O)C1  remaining binding (binding, competition with immobilised ligand; 1 µM): 92%
O=C(c1ccc(Nc2ncc(Cl)c(-c3ccc(Cl)s3)n2)cc1)N1CCC(N2CCCC2)CC1  remaining binding (binding, competition with immobilised ligand; 1 µM): 100%
CC(=O)Nc1c(C(C)=O)c(=O)n(C)c2nc(-c3ccc(Cl)cc3Cl)c(-c3ccc(Cl)cc3)cc12  remaining binding (cell-free assay, competition with immobilised ligand; 1 µM): 100%
CN(C)c1nccc(-c2cnn3ncccc23)n1  remaining binding (binding; 1 µM): 100%
O=C(Nc1ccc(Oc2ccc(F)cc2)cc1)N1CCc2ncccc2[C@H]1c1ccc(F)cc1  remaining binding (cell-free assay, competition with immobilised ligand; 1 µM): 100%
O=C(c1ccc(Nc2ncc(Cl)c(-c3cc4ccccc4s3)n2)cc1)N1CCC(N2CCCC2)CC1  remaining binding (binding, competition with immobilised ligand; 1 µM): 100%
N[C@H]1CCN(c2nccc(-c3cnn4ncccc34)n2)C1  remaining binding (binding; 1 µM): 57%
C[C@H](c1ccc(F)cc1)N(Cc1cccc(C(=O)O)c1)C(=O)c1cnc2ccccc2c1  remaining binding (cell-free assay, competition with immobilised ligand; 1 µM): 100%
CC1CCCN1c1nccc(-c2cnn3ncccc23)n1 (stereo not drawn)  remaining binding (binding; 1 µM): 100%
FC(F)(F)Oc1cccc(-c2cnc3ccc(-c4ccncc4)nn23)c1  remaining binding (cell-free assay, competition with immobilised ligand; 5 µM): 97%
Cc1cnn2ncc(-c3ccnc(N(C)C)n3)c2c1  remaining binding (binding; 1 µM): 82%
C[C@@H]1CN(c2ccc3ncc(-c4ccc5[nH]nc(C6CC6)c5c4)n3n2)C[C@H](C)O1  remaining binding (binding, competition with immobilised ligand; 50 nM): 100%
O=C(Nc1cccnn1)N1CCC(=Cc2cccc(Oc3ccc(C(F)(F)F)cn3)c2)CC1  remaining binding (cell-free assay, competition with immobilised ligand; 1 µM): 89%
F[C@@H]1CCN(c2nccc(-c3cnn4ncccc34)n2)C1  remaining binding (binding; 1 µM): 100%
